About 350 (0.11%) of roughly 330,000 compounds were called active. The entries come from a sample that favours actives as a whole. Unmarked numbers belong to inactive results.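 Rule for the calls: active = activation more than six SD over the plate average, tested at 20 µM; inactive = the rest.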
target: Apelin receptor (Homo sapiens) (UniProt P35414); assay: agonists of human apelin receptor APJ, primary screen, CHO-K1 cells, PathHunter beta-arrestin, luminescence (AID 2520); details: at 20 µM, stronger effect = higher value, 0% DMSO wells, 100% apelin
Sequence (P35414 whole entry, looked up): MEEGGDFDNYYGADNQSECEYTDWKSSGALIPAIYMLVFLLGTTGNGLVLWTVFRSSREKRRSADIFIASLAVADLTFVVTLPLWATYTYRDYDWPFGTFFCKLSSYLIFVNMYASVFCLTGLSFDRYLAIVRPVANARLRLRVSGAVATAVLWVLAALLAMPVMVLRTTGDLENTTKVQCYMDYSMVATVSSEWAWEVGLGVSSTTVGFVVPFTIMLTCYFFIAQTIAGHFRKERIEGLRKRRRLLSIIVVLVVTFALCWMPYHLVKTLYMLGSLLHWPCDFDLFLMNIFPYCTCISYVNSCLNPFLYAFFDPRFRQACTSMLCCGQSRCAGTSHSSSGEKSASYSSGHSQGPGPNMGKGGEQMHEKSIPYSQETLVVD
Procedure, shortened: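 Assay system: CHO-K1 cells stably expressing ProLink-tagged human APJ and arrestin–beta-gal acceptor. Compound dosing: 20 µM single point, 1% DMSO. Times: 16-18 h seeding, 90 min dark compound exposure, 60 min detection. Detection: beta-gal luminescence. Evaluation: APJ–arrestin association signal. Controls: negative DMSO alone, positive Apelin-13 at 10 nM.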

Compound | activation
Cc1c(CCC(=O)O)c(=O)oc2cc3occ(-c4ccccc4)c3cc12 | -2.13%
COC(=O)Cc1cnc(NC(=O)CSc2nc(C(C)C)cc(=O)[nH]2)s1 | -1.9%
CC1CCN(C(=O)c2ccc(S(=O)(=O)Cc3cc(F)ccc3F)c([N+](=O)[O-])c2)CC1 | 1.51%
O=C(CCS(=O)(=O)c1ccc2c(c1)NC(=O)CS2)NCc1ccccc1Cl | 0.174%
O=C(c1ccc(-c2ccccc2)cc1)C1CCCN(C(=O)c2cncs2)C1 (centres undefined) | 1.31%
CCOc1cc2[nH]c(=S)n(CCN3CCCCC3C)c(=O)c2cc1OCC (centres undefined) | 7.97%
CN(C(=O)c1cccc(NC(=O)Cc2ccc([N+](=O)[O-])cc2)c1)C1CCC1 | 0.477%
CC(C)(C)C1CCC(=NNC(=O)c2ccc(Br)o2)CC1 (centres undefined) | -3.06%
COc1ccccc1N(CC(=O)NC1CCCC1)C(=O)C1(C)CC(=O)N=C2C=CC(C)=CN21 (centres undefined) | -0.286%
CC(=O)Nc1ccc(NC(=O)C(C)n2c3ccccc3c3nc(=O)cc(C)n32)cc1 (centres undefined) | -3.18%
CCc1ccc2c(c1)cc(CN(C(=S)Nc1ccccc1Cl)C1CC1)c1nnnn12 | 4.19%
CC(=O)N1CCCc2cc(S(=O)(=O)N3CCCC(C(=O)NCc4ccc(Cl)cc4)C3)ccc21 (centres undefined) | -0.0955%
COc1ccc(C/C(N)=N/OC(=O)c2ccco2)cc1OC | 6.23%
CCC(C)(C)C1CCC(=NNC(=O)c2ccc(Br)o2)CC1 (centres undefined) | 19.8% (active)
Cc1cc(C)nc(NC2=NCC(=O)N2c2ccc(Cl)cc2)n1 | -2.04%
CSCCC(C(=O)NC1=NCCS1)N1C(=O)c2ccccc2C1=O (centres undefined) | 0.0635%
Cc1ccc(-n2nc(N)c3c(=O)oc(N(C)C)nc32)cc1 | -1.59%
O=C1NC(=Nc2ccc(Cl)cc2)SC1Cc1cccc(Cl)c1Cl (centres undefined) | -3.58%
COc1ccc(C(=O)O/N=C(\N)Cc2ccc(Cl)cc2Cl)cc1OC | 11.8% (active)
Cc1ccc(C(=O)O)cc1-c1ccc(/C=C2\SC(=O)N(CC(=O)Nc3ccc4c(c3)OCO4)C2=O)o1 | 0.103%

Compound | activation
O=[N+]([O-])c1ccccc1N/N=C1\CCc2ccccc21 | -0.52%
CCOc1cc2[nH]c(=O)n(Cc3ccc(C(=O)NCCCN4CCCC4=O)cc3)c(=O)c2cc1OCC | 3.97%
COc1ccc(S(=O)(=O)N(CC(=O)NCc2ccco2)c2ccc(F)cc2)cc1 | -0.367%
NS(=O)(=O)c1ccc(CCNC(=O)COC(=O)COc2cccc(C(F)(F)F)c2)cc1 | -3.07%
CCCc1ccc(OCc2ccc(C(=O)N/N=C/c3cccc([N+](=O)[O-])c3)o2)c(OC)c1 | 47.7% (active)
COc1cccc(CSc2nc3nc(C)cc(C)n3n2)c1 | -1.45%
CC(=O)c1ccc(OCC(O)CN2CCN(S(=O)(=O)c3cccc(Br)c3)CC2)cc1 (centres undefined) | -1.5%
COc1ccc(C(=O)ON=C2c3ccccc3-c3ccccc32)cc1OC | -1.57%
COc1ccc(-n2c(=O)[nH]c3cc(C(=O)NCCc4ccc(OC)c(OC)c4)ccc3c2=O)c(OC)c1 | -2.2%
Cn1c(=O)cc(OCCCC(=O)N2CCN(c3ccccn3)CC2)c2ccccc21 | -3.56%
CC1(c2ccccc2)NC(=O)N(CC(=O)Nc2cc(Cl)ccc2N2CCOCC2)C1=O (centres undefined) | -3.1%
CC1CN(C(=O)c2ccc3c(c2)OCO3)OC(c2ccccc2)O1 (centres undefined) | -2.94%
N#CC1=C(N)N(c2ccc(F)cc2)C(=O)C1 | -4.08%
O=C(O)Cc1ccc(NC(=O)C2CCCCC2C(=O)O)cc1 (centres undefined) | -3.2%
CC(C)=CCCC(C)CN1CCC(n2nccc2NC(=O)c2ccccc2)CC1 (centres undefined) | 1.47%
CCCCCCCCCCCCC(NC(C)=O)(C(=O)OCC)C(=O)OCC | -3.1%
CCn1c(-c2cccnc2Cl)nc2cc(C)c(C)cc21 | -1.12%
Cc1ccc(NS(=O)(=O)c2ccc(-c3ccc(=O)[nH]n3)o2)c(C)c1 | 2.4%
COCCn1nnnc1CN1CCC(NC(=O)Nc2cccc(OC)c2)CC1 | -0.645%

From PubChem BioAssay AID2520 (Sanford-Burnham Center for Chemical Genomics, 2010)
